# Rows were chosen to be rich in hits. Some 2.5% of all compounds tested hit in one or more screens of this group.
# Tb hexokinase: T. brucei hexokinase 1 inhibition; 220,000 tested, 0.11% active; inhibition, % at 10 µM; recombinant TbHK1, G6PDH-coupled NADH A340;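 active = inhibition of 50% or more in the single-dose primary screen; inactive = inhibition below 50%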
# EP2 mod: modulates human prostaglandin E2 receptor EP2 signaling; P43116; EP2-expressing cells, cAMP HTRF FRET, PGE2 co-stimulation; induction, % at 25 µM; 260,000 tested, 0.83% active; AID 940;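 active = compounds whose cAMP rise, as percent of the full-agonist control response, exceeds 60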;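 note: rat C6 glioma line stably carrying human EP2 under a CMV promoter; the protocol text gives 20 µM as final concentration; 100% = response of wells given 1 µM PGE2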
# Target sequence (P43116 whole entry, looked up): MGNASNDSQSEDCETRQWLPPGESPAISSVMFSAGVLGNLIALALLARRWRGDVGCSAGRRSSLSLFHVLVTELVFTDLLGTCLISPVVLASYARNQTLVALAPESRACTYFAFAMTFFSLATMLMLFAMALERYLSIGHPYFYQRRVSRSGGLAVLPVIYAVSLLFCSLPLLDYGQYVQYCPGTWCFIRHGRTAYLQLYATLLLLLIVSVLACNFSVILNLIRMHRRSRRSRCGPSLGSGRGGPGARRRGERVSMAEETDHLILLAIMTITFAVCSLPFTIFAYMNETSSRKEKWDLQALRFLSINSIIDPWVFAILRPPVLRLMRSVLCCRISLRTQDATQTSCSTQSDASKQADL
# EP2 antag: blocks the human prostaglandin E2 receptor EP2; 260,000 tested, 0.52% active; C6 glioma cells expressing human EP2, cAMP TR-FRET; cells stimulated with saturating PGE2; inhibition, % at 25 µM; P43116;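 active = percent inhibition above 40 after rounding to a whole number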;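 note: rat C6 glioma host cells with rolipram phosphodiesterase inhibitor present; the protocol text gives 20 µM as final concentration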
# PfG6PD inh: PfG6PD (Plasmodium falciparum) enzyme inhibition | PfGluPho enzyme, NADPH resazurin-diaphorase fluorescence | inhibition, % at 20 µM | 350,000 tested, 0.78% active;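 active = inhibition reaching at least a set limit at 20 µM in the primary screen, cut at about 59% in these data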;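 note: 0% = DMSO wells with substrate and 100% = DMSO wells lacking glucose-6-phosphate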
# PHOSPHO1 block: PHOSPHO1 (human) inhibition; Q8TCT1; recombinant PHOSPHO1, absorbance phosphatase assay; inhibition, % at 13.3 µM; 290,000 tested, 1.1% active; AID 1565; in the data active = inhibition above about 60%
# HKDC1 inhibitor: HKDC1 (human) hexokinase inhibition; recombinant HKDC1, G6PDH/diaphorase resazurin coupled fluorescence; 340,000 tested, 0.16% active; AID 493160; inhibition, % at 20 µM;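 active = inhibition above about 35% when tested at 20 µM, limit read from the data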;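 note: plate controls were DMSO wells with enzyme for no effect and DMSO wells lacking enzyme for full effect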
#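 Incubation: 90 min at room temperature in dark / Material: recombinant HKDC1 (HK5) hexokinase enzyme, produced in-house / Quantity: enzyme 5 µg/mL final / Compound: one dose of 20 µM, 1% DMSO / Reagent: glucose and ATP substrates / Buffer or medium: Tris pH 8.0 buffer with MgCl2, Tween-20, BSA, BME / Technique: resorufin fluorescence at 613 nm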
# The depositor's hits bear a star; . = no result shown.
SMILES,Tb hexokinase,EP2 mod,EP2 antag,PfG6PD inh,PHOSPHO1 block,HKDC1 inhibitor
O=C(O)C[C@@H]1OCC=C2CN3CC[C@]45c6ccccc6N[C@H]4[C@H]1[C@H]2C[C@H]35,.,0.6,50.9*,.,.,.
CC1(C)[C@@H]2CC[C@@]1(C)CN(CCC[N+](C)(C)C)C2,.,14.3,41.3*,.,.,.
COc1cc2c(cc1OC)[C@]13CC[N@+]4(C)CC5=CCO[C@@H]6CC(=O)N2[C@@H]1[C@@H]6[C@@H]5C[C@]34O,.,27.4,41.5*,.,.,.
COc1ccc(/C=C2\C(=O)NC(=S)N(C)C2=O)cc1C,-1.0,-30.3,2.6,4.3,15.8,36.4*
O=C1NC(=O)C(=Cc2ccc(-c3ccc(S(=O)(=O)N4CCOCC4)cc3)o2)C(=O)N1,.,.,.,72.8*,25.4,7.6
CC1[C@H]2Cc3ccc(O)cc3[C@]1(C)CCN2C (stereo not given in full),.,.,.,9.6,.,-4.6
CCc1cccc2c(CC(=O)N(C)CCN(C)C)c(C)[nH]c12,.,-3.1,3.4,.,.,.
CCCOc1c(CN2C3CCC2CC(O)(c2ccc(OC)cc2)C3)cccc1OC (stereo not given),.,-38.1,4.5,.,.,.
CCCc1nc2ccccc2c(=O)n1-c1ccc(Cl)cc1,.,25.1,10.5,.,.,.
CC1(C)CC2(CCCN(CCC(N)=O)C2)CCO1 (stereo not given),.,10.4,14.4,.,.,.
CN(CCc1ccccc1)Cc1nc2ccccc2c(=O)[nH]1,.,-20.3,6.5,.,.,.
COc1ccc(C2(O)CC3CCC(C2)N3Cc2cnc(SC)nc2)cc1 (stereo not given),.,-67.7,4.3,.,.,.
FC(F)(F)c1nc2ccc(SSc3ccc4nc(C(F)(F)F)[nH]c4c3)cc2[nH]1,.,21.0,78.9*,.,.,.
CC(=O)c1ccc2c(c1)C1C(Cl)C(Sc3ccccc3[N+](=O)[O-])CC1C(c1ccccc1[N+](=O)[O-])N2 (stereo not given),-18.2,-13.0,7.6,59.4*,-0.9,15.6
N#CC(C#N)=Cc1ccc([N+](=O)[O-])c(O)c1,.,-17.1,9.0,.,.,.
COc1ccc(CN2C3CCC2CC(O)(c2ccccc2F)C3)cc1OC(C)C (stereo not given),.,-13.4,5.6,.,.,.
CN1C(=O)/C(=C\c2ccc(N3CCCCCC3)cc2)C(=O)NC1=S,-4.1,-19.2,-1.3,11.7,-53.8,12.7
CC(C)C(=O)N1CCCc2cc(C(O)CN3CC=C(c4ccc(F)cc4)CC3)ccc21 (stereo not given),.,-55.1,6.2,.,.,.
COc1cc2cc(c1Cl)N(C)C(=O)C[C@H](OC(=O)C(C)C)[C@]1(C)O[C@H]1[C@@H](C)[C@H]1C[C@](O)(NC(=O)O1)[C@@H](OC)/C=C\C=C(\C)C2,.,23.2,52.2*,.,.,.
COc1ccc(C2=NCC(=O)N(CC(=O)N3CCCC3)c3sc(C)c(C)c32)cc1,.,15.2,8.2,.,.,.
CNc1ccc2oc(C[C@H]3O[C@@]4(CC[C@H]3C)O[C@H]([C@H](C)C(=O)c3ccc[nH]3)[C@H](C)C[C@H]4C)nc2c1C(=O)O,-26.6,56.9,70.9*,-34.0,8.5,3.0
Oc1ccccc1Cl,.,.,.,4.5,.,-2.7
O=C1NC(=O)C(=Cc2ccc(-c3ccc(Cl)cc3)o2)C(=O)N1,.,.,.,77.0*,20.2,26.4
CCC(N)C(O)c1ccc(O)c(O)c1 (stereo not given),.,74.2*,11.6,.,.,.
CN1C(=O)/C(=C/c2ccc(Cl)s2)C(=O)NC1=S,.,.,.,63.4*,-36.5,5.4
C[C@@H]1CC2C3CC=C4C[C@@H](O)CC[C@]4(C)C3CC[C@]2(C)[C@H]1O (stereo not given in full),.,.,.,-1.6,.,1.9
O=c1[nH]c(=S)n(Cc2ccco2)c(O)c1C=NCc1cccs1,-44.5,25.6,7.1,15.6,95.4*,6.2
O=C(O)c1cccc([As]=[As]c2cccc(C(=O)O)c2)c1 (stereo not given),.,26.6,42.1*,.,.,.
Cc1cc(C=C2C(=O)NC(=S)NC2=O)c(C)n1C1CCCC1,3.0,-72.9,4.8,-11.1,-105.7,10.9
